Not all results are given here.
Apaf1 activ: activators of human Apaf-1 apoptosome, primary screen, biochemical, DEVD-Rh110 fluorescence, uHTS; Apoptotic protease-activating factor 1 (Homo sapiens), O14727; Apaf-1 apoptosome caspase-3 activation; stronger effect = lower value; activity change, negative = activation, % at 20 µM; 330,000 tested, 0.31% active; AID 489031, 2010;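 active = activity change at or below -40% at 20 µM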
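Schedule: 30 min preincubation, 50 min reaction, room temperature / System: biochemical Apaf-1 apoptosome reconstitution / Medium: 20 mM HEPES pH 7.5 with CHAPS, BSA / Evaluation: Caspase-3 cleavage activity downstream of Apaf-1 activation / Detection: Caspase-3-released Rh110 fluorescence, 540 nm emission, 480 nm excitation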
Rh110 act interf: Rh110 fluorescence interference by putative Apaf-1 activators, confirmation, artefact control for Apaf-1 activator project, biochemical, 20 µM. shares compounds with Apaf1 activ. quenched caspase reaction, Ex480/Em540. fluorescence interference (activity change), % at 20 µM, hits read low. 980 tested, under 10 active. AID 504616, 2011;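 active = mean activity change at or below -40% when tested at 20 µM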
Apaf-1 act conf2: Apaf-1 activators, single-dose retest, confirmation, biochemical, fluorescence, DEVD-Rh110, 20 µM; 980 tested, 5% active; reconstituted apoptosome caspase-3 activity; stronger effect = lower value; shares compounds with Apaf1 activ; activity change, negative = activation, % at 20 µM;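 active = mean activity change at or below -40%, meaning activation of 40% or more, at 20 µM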
Apaf1 act interf: fluorescence interference of Apaf-1 activator hits, dose response, artefact control for Apaf-1 activator project. shares compounds with Apaf1 activ. fluorescence interference counterscreen, Apaf-1 activator assay. EC50, µM. 55 tested, under 10 active; call rule not given here
The depositor's hits bear a star; nt = no result shown.

SMILES	Apaf1 activ	Rh110 act interf	Apaf-1 act conf2	others
Cc1ccc(N/N=C2\CC(=O)c3ccccc32)cc1Cl	76	nt	nt
COC(=O)CCC(=O)N1CN2CN(C(=O)CCC(=O)OC)CC([N+](=O)[O-])(C2)C1	-152*	2	7
Clc1ccc(-c2nnc3sc(Cc4cccs4)nn23)cc1	58	nt	nt
CCOC(=O)C1=C(COCCN)NC(C)=C(C(=O)OC)C1c1ccccc1Cl (configuration not stated)	40	nt	nt
CCOc1cc(CNc2ccc(N3CCCC3)cc2)cc(Cl)c1OC	55	nt	nt
COc1ccc2cnn(-c3ccc(OC(F)(F)F)cc3)c(=O)c2c1OC	-49*	1	2
N=C1CCC(=N)c2c1c(O)c1ccccc1c2O	77	nt	nt
CN1CCN(CCCN2c3ccccc3Sc3ccc(C(F)(F)F)cc32)CC1	54	nt	nt
Nc1ccc2nn(-c3ccc(F)cc3)nc2c1	88	nt	nt
C#CCOCCOCCOCCNc1nc(N2CCN(C(=O)[C@H](CCCCN)n3cc([C@@H](N)CO)nn3)CC2)nc(N2CCN(C(=O)[C@H](Cc3cc4ccccc4[nH]3)n3cc([C@@H](N)Cc4ccc(O)cc4)nn3)CC2)n1	55	nt	nt
Nc1c(C(=O)NCCN2CCOCC2)c2nc3ccccc3nc2n1CCc1ccccc1F	43	nt	nt
Fc1ccccc1Nc1nc(-c2ccncc2)nc2ccccc12	-321*	2	8
Cc1cc(-c2ccc(N=Nc3c(S(=O)(=O)O)cc4cc(S(=O)(=O)O)cc(N)c4c3O)c(C)c2)ccc1N=Nc1c(S(=O)(=O)O)cc2cc(S(=O)(=O)O)cc(N)c2c1O	98	nt	nt
CN1CCN(CCCNC(=O)c2cc3c(-c4ccc(Cl)cc4)nn(C)c3s2)CC1	43	nt	nt
COc1ccc(-c2sc3ccccc3c2-c2ccc(OCCN(C)C)cc2)cc1	77	nt	nt
CCN(CC)c1nc(N)c2c(N)nc(OC)cc2c1C#N	46	nt	nt
Cn1c(Cc2ccccc2)n[nH]c1=S	42	nt	nt
CCCCCc1cc(=O)oc2c(C(CCN3CCCC(C)C3)c3ccc(OC)cc3)c(OC)cc(OC)c12 (configuration not stated)	66	nt	nt
CCN(CC)CCNC(=O)c1ccc2c(c1NCCO)C(=O)c1ccccc1C2=O	54	nt	nt
CCOc1ccc2oc(C(=O)N(C)CC(=O)Nc3ccc(OCC)c(OCC)c3)c(C)c2c1	-55*	4	14
NC(=O)C1CCN(C2=C(NS(=O)(=O)c3ccc(Br)cc3)C(=O)c3ccccc3C2=O)CC1	66	nt	nt
O=C(Nc1ccc(N2CCN(C(=O)c3ccccc3F)CC2)cc1)c1cncc(Br)c1	-65*	14	17
COc1ccc(CN2CCN(C(c3ccc(F)cc3)c3ccc(F)cc3)CC2)c(OC)c1OC	48	nt	nt
CN(C)S(=O)(=O)c1ccc(NC(=O)CN2CCCC2c2ccc3c(c2)OCCCO3)cc1 (configuration not stated)	46	nt	nt
Cc1cc2occ(CC(=O)NC3CCCc4ccccc43)c2cc1C (configuration not stated)	-164*	-2	17
SMILES	Apaf1 activ	Rh110 act interf	Apaf-1 act conf2	others
COc1ccc(/C=C2/C(=O)N(c3ccccc3)N=C2C)cc1Br	87	nt	nt
CN1CCc2nc(SCC(=O)Nc3cccc(F)c3)c(C#N)c(-c3cccs3)c2C1	67	nt	nt
COc1ccc2nc(C)cc(N/N=C/c3ccc(F)cc3)c2c1	50	nt	nt
CCOc1ccc(NC(=O)CN(C)C(=O)c2ccccc2OCc2c(C)noc2C)cc1OCC	57	nt	nt
CCCCCCCCCCCCN1[C@@H](CC(=O)O)c2cc(C(F)(F)F)ccc2S1(=O)=O	41	nt	nt
CCO/C=C1/C(=O)N(Cc2ccccc2)C(=O)c2ccccc21	62	nt	nt
C[C@@H](CN1CCC[C@H]1CN1C(N)=NC[C@@H]1Cc1ccccc1)N1C[C@@H](Cc2ccccc2)N(CCc2ccc(Cl)c(Cl)c2)C1=N	74	nt	nt
O=C(Cc1cc(=O)[nH][nH]1)N/N=C/C=C/c1ccccc1	48	nt	nt
CC(=O)Oc1ccc2c(c1)Oc1cc(OC(C)=O)ccc1C21OC(=O)c2ccccc21	-259*	-154*	-73*
COc1ccc(S(=O)(=O)NNC(=O)c2cc3c4ccccc4n(C)c3s2)cc1	-407*	-3	14
COc1ccc(S(=O)(=O)Oc2ccc3cccc(N)c3c2)cc1	88	nt	nt
O=C(O)CCN1C(=O)/C(=C\c2ccc(OCc3ccccc3)c(OCc3ccccc3)c2)SC1=S	-56*	10	-79*	Apaf1 act interf=>100
O=C(NCc1ccccc1)c1ccc(CN(c2ccccn2)S(=O)(=O)c2ccccc2)cc1	-115*	4	2
O=C(NCc1ccccn1)c1ccc2c(=O)n3nc(Nc4ccccc4)sc3nc2c1	-43*	-4	-38
O=C(Cc1cc(=O)[nH][nH]1)N/N=C/C(Cl)=C/c1ccccc1	49	nt	nt
Cc1cc(C)nc(NS(=O)(=O)c2ccc(N)cc2)n1	-3	nt	nt
Cc1ccc2c(c1)C(=O)CC(O)(C(F)F)O2 (configuration not stated)	-71*	-1	10
C#CCOCCOCCOCCNc1nc(N2CCN(C(=O)CCCCCCCCCCNC(=O)Cn3cc(CCCCCN)nn3)CC2)nc(N2CCN(C(=O)CCCCCCCCCCNC(=O)[C@@H](CCC(=O)O)n3cc(CCCCCN)nn3)CC2)n1	59	nt	nt
Cc1cccc(/C=N/Nc2cc(N3CCOCC3)nc(N3CCOCC3)n2)c1	68	nt	nt
COCc1ccc(CN2CCC(C(=O)Nc3cccc(-c4cccc(Cl)c4)c3)CC2)o1	49	nt	nt
CC(=O)c1cc(C#N)c(Oc2cccc(C(F)(F)F)c2)nc1C	-151*	9	3
CCCCC(CC)CN1C(=O)/C(=C/c2ccncc2)SC1=S (configuration not stated)	42	nt	nt
CSc1ccc(CCNC(=O)c2cc(-c3ccccc3)c(N3CCOCC3)s2)cc1	-370*	7	17
COc1ccc(C2CC(=O)N3CN(c4ccc(C)c(Cl)c4)CSC3=C2C#N)cc1 (configuration not stated)	47	nt	nt
N[C@@H](Cc1cc(I)c(Oc2ccc(O)c(I)c2)c(I)c1)C(=O)O	4	nt	nt
O=C1NC(=Nc2ccccc2)S/C1=C/c1cccs1	-300*	7	15
CCN1CCN(S(=O)(=O)c2ccc(Cl)c(C(=O)N(C)Cc3cccc(Cl)c3Cl)c2)CC1	43	nt	nt
COc1ccc(S(=O)(=O)N2CCN(c3ccc4nnc(-c5ccccc5)n4n3)CC2)cc1	65	nt	nt
CCCCN=Cc1c(C)[nH]n(-c2ccccc2)c1=S	-80*	1	12

Compound activity as filed in PubChem BioAssay.
